# How the values were obtained:
# [1] = Metabolic stability in human liver microsomes; assay type: in vitro ADME
# PDE5A1 = PDE5A1 (Homo sapiens, UniProt O76074); assay: Phosphodiesterase SPA assay, PDE5A1; assay type: biochemical; details: PDE5/2 selectivity
# [2] = Metabolic stability in human hepatocytes; assay type: in vitro ADME
# [3] = Apparent passive permeability, RRCK; assay type: in vitro ADME, Canine
# [4] = tested on: broad spectrum BioPrint panel; assay: Broad spectrum BioPrint panel selectivity screening; details: no significant activities
# iv/po PK in NHP = assay type: in vivo, Cynomolgus monkeys; details: male, cynomolgus monkey, plasma, 1 mg/kg
# Procedure, shortened: (§1)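 Each species study used two animals per dose. Clearance is the observed plasma clearance. The same studies also gave steady-state volume of distribution, half-life, oral bioavailability and percent renal clearance.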
# [5] = Predicted human pharmacokinetics; details: predicted from in vitro and in vivo properties
# iv/po PK in rat = assay type: in vivo
# Procedure, shortened: as §1
smiles,measurement,setting,value
Cc1nn2c(-c3c(CO)nn(C)c3-c3ccc(C(F)(F)F)cc3)nc(C)c2c(=O)[nH]1 [Compound 5],CLint scaled,[1],< 8 mL/min/kg
"Cc1nn2c(-c3c(C)nn(C)c3-c3ccc(C(F)(F)F)cc3)nc(CO)c2c(=O)[nH]1 [Compound 2, 7-(1,3-dimethyl-5-(4-(trifluoromethyl)phenyl)-1H-pyrazol-4-yl)-5-(hydroxymethyl)-2-methylimidazo[5,1-f][1,2,4]triazin-4(3H)-one]",selectivity over other phosphodiesterases (margin),PDE5A1,≥ 1000 fold
same,CLint scaled,[1],< 8 mL/min/kg
same,CLint scaled,[2],< 0.36 mL/min/kg
same,decrease of passive permeability relative to 1,"[3]; RRCK Papp, 2 vs 1",3 fold
same,IC50 or EC50 in BioPrint panel,[4],> 10 µM
same,clearance,iv/po PK in NHP,4 mL/min/kg
same,predicted human plasma clearance,[5],2.9 mL/min/kg
same,predicted human t1/2,[5],3.7 h
same,predicted human volume of distribution,[5],0.9 L/kg
Cc1nn2c(-c3c(C)nn(C)c3-c3ccc(C(F)(F)F)cc3)nc(C)c2c(=O)[nH]1 [Compound 1],CLint scaled,[1],16 mL/min/kg
same,CLint scaled,[2],18 mL/min/kg
same,Papp,"[3]; dog, MDCK",23 ×10⁻⁶ cm/s
same,in vivo rat clearance profile,iv/po PK in rat,not show any extra-hepatic clearance pathways
Cc1nn2c(-c3c(CO)nn(C)c3-c3ccc(C(F)(F)F)cc3)nc(CO)c2c(=O)[nH]1 [Compound 6],CLint scaled,[1],< 9.2 mL/min/kg

# Reference: article PMC5807869 (ACS Medicinal Chemistry Letters, 2018)
